Assay results published in ChEMBL document CHEMBL4138242, “Synthesis and antibacterial evaluation of novel cationic chalcone derivatives possessing broad spectrum antibacterial activity” (Eur J Med Chem, 2018).
Calls of active or inactive are those of the source. No cut-off for these calls is given here.

Experiments:
Staphylococcus aureus [1] = test: Antibacterial activity against methicillin-resistant Staphylococcus aureus clinical isolate 1-may after 16 to 20 hrs by broth microdilution method; type: functional
Procedure, shortened: (§1)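 CLSI broth microdilution in Mueller-Hinton broth. A 4-6 h culture was diluted to about 10⁶ CFU/mL and mixed 1:1 with compound dilutions prepared at 256 to 0.5 µg/mL from aqueous stocks. Plates were incubated at 37 °C for 16-20 h and read visually for MIC. Each concentration was run in duplicate, and the experiment was repeated at least twice. Vancomycin and meropenem were comparators.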

HeLa [2] = test: Cytotoxicity against human HeLa cells at 2 to 4 times MIC after 24 hrs by calcein AM/propidium iodide staining-based fluorescence microscopic method; type: cell-based
Procedure, shortened: (§2)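 HeLa cells in DMEM with 10% FBS (37 °C, 5% CO₂), seeded in 12-well plates and left to adhere overnight. Treated 24 h with compound at 2× and 4× MIC; untreated and 0.1% Triton X-100 controls. Cells washed with PBS and imaged for morphology. For live/dead imaging, stained with 2 µM calcein AM and 4.5 µM PI for 15 min at 37 °C.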

Staphylococcus aureus [3] = test: Antibacterial activity against methicillin-resistant Staphylococcus aureus clinical isolate 1105183 cono7 after 16 to 20 hrs by broth microdilution method; type: functional; procedure, shortened: as §1
Staphylococcus aureus [4] = test: Antibacterial activity against methicillin-resistant Staphylococcus aureus clinical isolate 1208143 after 16 to 20 hrs by broth microdilution method; type: functional; procedure, shortened: as §1
Staphylococcus aureus [5] = test: Antibacterial activity against methicillin-resistant Staphylococcus aureus clinical isolate 1207007 after 16 to 20 hrs by broth microdilution method; type: functional; procedure, shortened: as §1
HeLa [6] = test: Cytotoxicity against human HeLa cells assessed as effect on cell morphology at 2 to 4 times MIC after 24 hrs by electron scanning microscopic method; type: cell-based; procedure, shortened: as §2
Staphylococcus aureus [7] = test: Bactericidal activity against methicillin-resistant Staphylococcus aureus in presence of 50% sheep blood after 20 to 24 hrs; type: functional; conditions: read-out: MBC99.9
Procedure, shortened: (§3)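 MRSA at 10⁵ CFU/mL in 50% MHB plus 50% sheep serum, plasma or defibrinated blood; serum and plasma were obtained by centrifugation at 3,500 rpm for 10 min. Aqueous dilutions prepared at 512-4 µg/mL were added 1:3 to the suspension and incubated for 20-24 h at 37 °C. Well contents (20 µL) were plated on MHA for 20-24 h, and MBC was the concentration giving no colonies.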

Escherichia coli [8] = test: Bactericidal activity against Escherichia coli ATCC 25922 at 6 to 8 times MIC after 6 hrs by time-kill assay; type: functional, organism-based
Procedure, shortened: (§4)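 Overnight cultures diluted 1:10,000 in MHB and grown at 37 °C, 225 rpm, for 2 h (early exponential) or 5 h (late exponential). Cells exposed to compound at 6× or 8× MIC in tubes at 37 °C, 225 rpm. At intervals, aliquots were spun, resuspended in PBS, tenfold diluted, plated on MHA overnight at 37 °C and counted as CFU/mL. Biological replicates.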

Staphylococcus aureus [9] = test: Bactericidal activity against methicillin-resistant Staphylococcus aureus in presence of 50% sheep serum after 20 to 24 hrs; type: functional; conditions: read-out: MBC99.9; procedure, shortened: as §3
Staphylococcus aureus [10] = test: Antibacterial activity against Staphylococcus aureus ATCC 29213 after 16 to 20 hrs by broth microdilution method; type: functional
Procedure, shortened: (§5)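 Broth microdilution per CLSI. Bacteria grown 4-6 h (about 10⁸ CFU/mL), then diluted to about 10⁶ CFU/mL. Medium: Mueller-Hinton broth, except Luria-Bertani broth for E. coli. Compounds in sterile water, twofold series 256-0.5 µg/mL, mixed 1:1 with inoculum, 37 °C for 16-20 h. MIC is the lowest concentration without visible growth. Duplicate wells; experiment repeated at least twice.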

Staphylococcus aureus [11] = test: Antibacterial activity against methicillin-resistant Staphylococcus aureus clinical isolate 1104060 after 16 to 20 hrs by broth microdilution method; type: functional; procedure, shortened: as §1
Staphylococcus aureus [12] = test: Antibacterial activity against methicillin-resistant Staphylococcus aureus clinical isolate 20131012632sau after 16 to 20 hrs by broth microdilution method; type: functional; procedure, shortened: as §1
Escherichia coli [13] = test: Antibacterial activity against Escherichia coli ATCC 25922 after 16 to 20 hrs by broth microdilution method; type: functional; procedure, shortened: as §5
Enterococcus faecalis = test: Antibacterial activity against Enterococcus faecalis ATCC 29212 after 16 to 20 hrs by broth microdilution method; type: functional; procedure, shortened: as §5
Staphylococcus aureus [14] = test: Induction of cytoplasmic membrane depolarization in Staphylococcus aureus ATCC 29213 at 10 to 20 ug/ml measured every 2 mins for 12 mins by DiSC35 dye-based fluorescence assay; type: functional, organism-based
Procedure, shortened: (§6)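 Mid-log cells (~10⁸ CFU/mL) were suspended in PBS (S. aureus) or HEPES/glucose/KCl with EDTA (E. coli). They were preloaded with DiSC3(5) for 30 min (S. aureus) or 40 min (E. coli), and baseline fluorescence was read for 8 min. Compound was added to 20 µg/mL final, and fluorescence (ex 622/em 670 nm) was read every 2 min for 12 min. Water served as control.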

Escherichia coli [15] = test: Induction of cytoplasmic membrane depolarization in Escherichia coli ATCC 25922 at 10 to 20 ug/ml measured every 2 mins for 12 mins by DiSC35 dye-based fluorescence assay; type: functional, organism-based; procedure, shortened: as §6
Staphylococcus aureus [16] = test: Induction of inner membrane permeabilization in Staphylococcus aureus ATCC 29213 at 10 to 20 ug/ml measured every 2 mins for 12 mins by propidium iodide staining-based fluorescence assay; type: functional, organism-based
Procedure, shortened: (§7)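 Mid-log cells (~10⁸ CFU/mL) were suspended in PBS (S. aureus) or HEPES/glucose/KCl (E. coli). They were preincubated with propidium iodide for 30 min (S. aureus) or 40 min (E. coli), and baseline fluorescence was read for 8 min. Compound was added to 20 µg/mL final, and fluorescence (ex 535/em 617 nm) was read every 2 min for 12 min.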

Staphylococcus aureus [17] = test: Antibacterial activity against methicillin-resistant Staphylococcus aureus clinical isolate 0831010 after 16 to 20 hrs by broth microdilution method; type: functional; procedure, shortened: as §1
Staphylococcus aureus [18] = test: Antibacterial activity against methicillin-resistant Staphylococcus aureus clinical isolate 0906202 after 16 to 20 hrs by broth microdilution method; type: functional; procedure, shortened: as §1
Staphylococcus aureus [19] = test: Antibacterial activity against methicillin-resistant Staphylococcus aureus clinical isolate 20130911034sau after 16 to 20 hrs by broth microdilution method; type: functional; procedure, shortened: as §1
Escherichia coli [20] = test: Induction of inner membrane permeabilization in Escherichia coli ATCC 25922 at 10 to 20 ug/ml measured every 2 mins for 12 mins by propidium iodide staining-based fluorescence assay; type: functional, organism-based; procedure, shortened: as §7
Staphylococcus aureus [21] = test: Ratio of MBC99.9 for methicillin-resistant Staphylococcus aureus in presence of 50% sheep serum to MBC99.9 for methicillin-resistant Staphylococcus aureus ATCC 29213 in presence of 50% sheep plasma; type: functional; procedure, shortened: as §3
Staphylococcus aureus [22] = test: Bactericidal activity against Staphylococcus aureus ATCC 29213 at 6 times MIC after 3 hrs by time-kill assay (reference value: 10^6.1 CFU/ml); type: functional; procedure, shortened: as §4
Escherichia coli [23] = test: Disruption of 72 hrs cultured Escherichia coli ATCC 25922 biofilm assessed as decrease in cell viability in biofilm after 24 hrs by crystal violet staining-based assay; type: functional, organism-based
[24] = Hemolytic activity in sheep RBC after 1 hr; type: ADME, cell-based, Ovis aries, Erythrocyte; conditions: sheep red blood cells (erythrocytes)
Procedure, shortened: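 Sheep red blood cells (150 µL suspension) mixed with 50 µL of compound dilutions (5120-10 µg/mL), 1 h at 37 °C, then centrifuged. Supernatant read at 540 nm. Percent hemolysis calculated relative to RBC-only control (0%) and 0.1% Triton X-100 (100%).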

Salmonella enterica = test: Antibacterial activity against Salmonella enterica ATCC 13076 after 16 to 20 hrs by broth microdilution method; type: functional; procedure, shortened: as §5

CCCCCCCC[N+](C)(C)CC(=O)Nc1ccc(C(=O)/C=C/c2ccccc2)cc1.[Cl-]
MIC (Staphylococcus aureus [1]): 1 µg/mL | Activity (HeLa [2]): Toxic | MIC (Staphylococcus aureus [3]): 1 µg/mL | MIC (Staphylococcus aureus [4]): 2 µg/mL | MIC (Staphylococcus aureus [5]): 0.5 µg/mL | Activity (HeLa [6]): Non-Toxic | MBC (Staphylococcus aureus [7]): 128 µg/mL | Activity (Escherichia coli [8]): Active | MBC (Staphylococcus aureus [9]): 32 µg/mL | MIC (Staphylococcus aureus [10]): 1 µg/mL | MIC (Staphylococcus aureus [11]): 8 µg/mL | MIC (Staphylococcus aureus [12]): 4 µg/mL | MIC (Escherichia coli [13]): 2 µg/mL | MIC (Enterococcus faecalis): 1 µg/mL | Activity (Staphylococcus aureus [14]): Active | Activity (Escherichia coli [15]): Active | Activity (Staphylococcus aureus [16]): Active | MIC (Staphylococcus aureus [17]): 1 µg/mL | MIC (Staphylococcus aureus [18]): 4 µg/mL | MIC (Staphylococcus aureus [19]): 0.5 µg/mL | Activity (Escherichia coli [20]): Active | Ratio (Staphylococcus aureus [21]): 2 | Activity (Staphylococcus aureus [22]): 1 CFU/ml | Activity (Escherichia coli [23]): Active | HC50 at 1 h [24]: 228 µg/mL | MIC (Salmonella enterica): 4 µg/mL
